Tests used:
Hepatitis C virus = experiment: Antiviral activity against HCV 1b infected in human HuH7 cells after 46 to 50 hrs by luc/neo ET replicon assay; type: functional, organism-based, Hepacivirus hominis; conditions: genotype 1b, Huh-7
How it was run: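 Huh-7 cells stably carrying luc/neo ET replicon, grown in DMEM with 10% FCS, were seeded at 5 × 10³ cells/well. Serially diluted compounds were added about 24 h after plating, at 1% final DMSO. After 46–50 h exposure, cells were lysed with BrightGLO reagent for 2 min at 20 °C and luminescence was read.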

[1] = Inhibition of HCV isolate HC-J4 NS5B deltaC21 polymerase; set-up: species or system Hepatitis C virus isolate HC-J4
How it was run: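 Genotype 1b J4 ΔC21 enzyme (5 nM) in 20 mM Tris pH 7.5 with 5 mM MgCl₂, 5 mM KCl, 1 mM EDTA, 2 mM DTT and 0.01% BSA, room temperature. Serial DMSO dilutions were preincubated with enzyme for 5 min. Reaction was started with 250 nM 5′-biotin-rU₁₂ primer, poly-rA template, UTP and ³H-UTP, in 5% DMSO, and run 2 h. Stopped with EDTA/streptavidin SPA beads, then CsCl; scintillation counting.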

[2] = Cytotoxicity against human HuH7 cells; type: cell-based, Huh-7
[3] = Inhibition of HCV 1a NS5B polymerase; set-up: species or system Hepatitis C virus subtype 1a

| SMILES | EC50 (Hepatitis C virus) | IC50 [1] | IC50 [3] | CC50 [2] |
| --- | --- | --- | --- | --- |
| CC(C)CCc1c(F)c(C2=NS(=O)(=O)c3ccccc3N2)c(O)c2ccccc12 | 19 µM | 0.11 µM |  | 12 µM |
| CC(C)CCc1c(O)c2c(c3ccccc13)OCN1C2=Nc2ccc(NS(C)(=O)=O)cc2S1(=O)=O | 12 µM | 1.3 µM |  | 35 µM |
| COc1c(C2=NS(=O)(=O)c3cc(NS(C)(=O)=O)ccc3N2)cc(CCC(C)C)c2ccccc12 | 21 µM | 0.048 µM |  | 51 µM |
| CC(C)CCn1c(=O)c(C2=NS(=O)(=O)c3ccccc3N2)c(O)c2ccccc21 | 0.417 µM |  |  |  |
| COc1c(C2=NS(=O)(=O)c3cc(NS(C)(=O)=O)ccc3N2)c(OC)c2ccccc2c1CCC(C)C | > 100 µM | 0.63 µM |  | 40 µM |
| CC(C)CCc1c2c(c(O)c3ccccc13)C1=Nc3ccc(NS(C)(=O)=O)cc3S(=O)(=O)N1CO2 | 8.4 µM | 0.49 µM |  | 33 µM |
| COc1c(C2=NS(=O)(=O)c3ccccc3N2)cc(CCC(C)C)c2ccccc12 | 9.5 µM | 27 µM |  | 13 µM |

Now from value to compound, other results behind:

| EC50 (Hepatitis C virus) | IC50 [1] | IC50 [3] | SMILES | CC50 [2] |
| --- | --- | --- | --- | --- |
| 1.1 µM | 0.005 µM |  | COc1c(C2=NS(=O)(=O)c3cc(NS(C)(=O)=O)ccc3N2)c(O)c(CCC(C)C)c2ccccc12 | 110 µM |
| 2.9 µM | 0.037 µM |  | COc1c(C2=NS(=O)(=O)c3cc(NS(C)(=O)=O)ccc3N2)c(O)c2ccccc2c1CCC(C)C | 120 µM |
| 4.3 µM | 0.15 µM |  | CC(C)CCc1cc(C2=NS(=O)(=O)c3cc(NS(C)(=O)=O)ccc3N2)c(O)c2ccccc12 | > 100 µM |
| 2.7 µM | 0.031 µM |  | CC(C)CCc1c(F)c(C2=NS(=O)(=O)c3cc(NS(C)(=O)=O)ccc3N2)c(O)c2ccccc12 | > 100 µM |
| 34 µM | 0.53 µM |  | CC(C)CCc1c(O)c2c(c3ccccc13)OCN1C2=NS(=O)(=O)c2cc(NS(C)(=O)=O)ccc21 | > 100 µM |
|  | 0.00033 µM | 0.00125 µM | CC(C)CC[C@@]1(C)C(=O)C(C2=NS(=O)(=O)c3cc(NS(C)(=O)=O)ccc3N2)=C(O)c2ccccc21 |  |
| > 100 µM | 8.7 µM |  | CC(C)CCc1c2c(c(O)c3ccccc13)C1=NS(=O)(=O)c3cc(NS(C)(=O)=O)ccc3N1CO2 | > 100 µM |
| 26 µM | 8.4 µM |  | CC(C)CCc1cc(C2=NS(=O)(=O)c3ccccc3N2)c(O)c2ccccc12 | 37 µM |
| 0.019 µM | < 0.005 µM |  | CC(C)CCC1(O)C(=O)C(C2=NS(=O)(=O)c3cc(NS(C)(=O)=O)ccc3N2)=C(O)c2ccccc21 (stereo not given) | > 100 µM |

Reference: ChEMBL document CHEMBL1153632, “HCV NS5B polymerase inhibitors 1: Synthesis and in vitro activity of 2-(1,1-dioxo-2H-[1,2,4]benzothiadiazin-3-yl)-1-hydroxynaphthalene derivatives” (Bioorg Med Chem Lett, 2009)
